Assay results gathered from unrelated publications.
Compare with care: the assays were run in different laboratories.
Cell line: CAKI-1
Effect on: cell growth or viability

| SMILES | assay | setting | measurement | result |
| --- | --- | --- | --- | --- |
| COc1ccc(-c2ccc(-c3ccc(C(=N)N)nc3)s2)cc1Cl |  |  | GI50 | 1.74 µM |
| [Cl-].[Cl-].[Ti+4].c1cc[cH-]c1.c1cc[cH-]c1 | XTT | 24 h | IC50 | > 200 µM |
| Cc1cc(C)n(C(=S)[S][Au][PH](CCCCCC[PH]([Au][S]C(=S)n2nc(C)cc2C)(c2ccccc2)c2ccccc2)(c2ccccc2)c2ccccc2)n1 |  |  | GI50 | 2.16 µM |
| CC(C)C[C@H](NC(=O)[C@H](Cc1ccccc1)NC(=O)c1cnccn1)B(O)O | ATP luminescence |  | IC50 | 0.01 µM |
| COc1ccc(C(=O)/C=C/c2cc3c(cc2Br)OCO3)cc1S(N)(=O)=O | SRB | 48 h | GI50 | 4.6 µM |
| COc1cc(Nc2nccc(-c3cnn4nc(OC)ccc34)n2)cc(C(F)(F)F)c1 | ATP luminescence |  | IC50 | 0.31 µM |
| O=C1Nc2ccccc2C1=NNc1nnc2n1N=C(c1ccccc1)CS2 | SRB | 10 µM | inhibition | 21% |
| COc1ccc(-c2ccc(-c3ccc(C(=N)N)nc3)s2)cc1 |  |  | GI50 | 1.64 µM |
| S=C([S][Au-][P+](CCCCCC[P+]([Au-][S]C(=S)n1cccn1)(c1ccccc1)c1ccccc1)(c1ccccc1)c1ccccc1)n1cccn1 |  |  | GI50 | 7.15 µM |
| COc1ccc(C(=O)/C=C/c2cccc(Cl)c2Cl)cc1S(N)(=O)=O | SRB | 10 µM | inhibition | 106% |
| CC(=O)OC[C@H]1O[C@@H]([S-])[C@H](OC(C)=O)[C@@H](OC(C)=O)[C@@H]1OC(C)=O.CCP(CC)CC.[Au+] | resazurin |  | IC50 | 2.29 µM |
